Blank lines part the entries; values can stand above or below the molecule they belong to. Active and inactive are the calls of the source. The rule behind the calls is not given here.
Legend:
[1] = biological target: T1, D-3-phosphoglycerate dehydrogenase (Homo sapiens, UniProt O43175); assay: Inhibition of PHGDH (unknown origin) using 140 nM of PHGDH and 3-PG as substrate incubated for 20 mins in presence of NAD+, PSAT1, PSPH by diaphorase and resazurin dye based fluorescence assay
T1 sequence (O43175 whole entry): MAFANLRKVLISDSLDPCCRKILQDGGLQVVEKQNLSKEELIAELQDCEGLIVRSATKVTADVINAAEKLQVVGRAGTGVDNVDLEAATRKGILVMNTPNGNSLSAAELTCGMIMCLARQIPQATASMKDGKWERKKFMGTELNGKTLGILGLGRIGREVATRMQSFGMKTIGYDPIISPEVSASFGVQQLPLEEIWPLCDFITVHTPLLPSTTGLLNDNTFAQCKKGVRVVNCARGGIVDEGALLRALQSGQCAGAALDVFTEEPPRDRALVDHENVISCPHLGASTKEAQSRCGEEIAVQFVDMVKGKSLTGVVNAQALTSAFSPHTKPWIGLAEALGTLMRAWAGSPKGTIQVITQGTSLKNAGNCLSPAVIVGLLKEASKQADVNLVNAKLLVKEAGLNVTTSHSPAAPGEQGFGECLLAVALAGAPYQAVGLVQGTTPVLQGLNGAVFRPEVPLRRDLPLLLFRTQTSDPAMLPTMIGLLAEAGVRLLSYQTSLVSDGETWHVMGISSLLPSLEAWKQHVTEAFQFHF

[2] = biological target: Isocitrate dehydrogenase [NADP] cytoplasmic (Homo sapiens, UniProt O75874); assay: Inhibition of recombinant human IDH1 expressed in Escherichia coli using isocitrate as substrate incubated for 30 mins followed by substrate addition
[3] = biological target: T2, Malate dehydrogenase, cytoplasmic (Homo sapiens, UniProt P40925); assay: Inhibition of recombinant human MDH1 expressed in Escherichia coli using malate as substrate incubated for 30 mins followed by substrate addition
T2 sequence (P40925 whole entry): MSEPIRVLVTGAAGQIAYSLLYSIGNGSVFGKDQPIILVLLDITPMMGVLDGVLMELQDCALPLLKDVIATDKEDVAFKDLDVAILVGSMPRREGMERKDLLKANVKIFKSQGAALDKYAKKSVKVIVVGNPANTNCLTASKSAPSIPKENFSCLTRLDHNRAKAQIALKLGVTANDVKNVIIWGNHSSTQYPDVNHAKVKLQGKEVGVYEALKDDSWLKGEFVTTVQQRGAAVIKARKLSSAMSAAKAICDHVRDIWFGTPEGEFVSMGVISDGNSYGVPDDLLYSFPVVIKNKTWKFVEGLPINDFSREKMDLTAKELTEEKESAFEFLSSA

[4] = biological target: T3, D-3-phosphoglycerate dehydrogenase (Homo sapiens) (UniProt O43175); assay: Inhibition of PHGDH-mediated serine synthesis in human Carney cells in serine free medium at 10 uM preincubated for 1 hr followed by 13C6 labelled glucose addition and measured after 2 hrs by LC/MS analysis based 13C6-Glucose tracing assay relative control; assay type: cell-based
T3 sequence (whole entry): T1 sequence (O43175 whole entry)
Outline: (§1)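 Carney cells were pretreated with inhibitor for 1 h in the presence of 12C3-serine, then washed. They were labelled with 13C6-glucose medium for 2 h with inhibitor still present. 13C incorporation into serine was read by LC-MS; 3-PG and pyruvate labelling were also monitored.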

[5] = organism: Homo sapiens; assay: Antiproliferative activity against human Carney cells in serine free medium at 2 uM with media and test compound change for every 2 days and measured every 6 hrs by automated microscopic method; assay type: functional, cell-based
[6] = Effect on 3-PG level in human Carney cells in serine free medium assessed as 13C-labeling of 3-PG at 0.1 to 20 uM preincubated for 1 hr followed by 13C6 labelled glucose addition and measured after 2 hrs by LC/MS analysis; assay type: ADME, cell-based
Outline: (§2)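 Carney cells were pretreated with inhibitor for 1 h in the presence of 12C3-serine, then washed. They were labeled with 13C6-glucose medium for 2 h with inhibitor still present. Label incorporation into 3-PG and pyruvate was measured by LC-MS, alongside serine labeling as the pathway read-out.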

[7] = Effect on pyruvate level in human Carney cells in serine free medium assessed as 13C-labeling of pyruvate at 0.1 to 20 uM preincubated for 1 hr followed by 13C6 labelled glucose addition and measured after 2 hrs by LC/MS analysis; assay type: ADME, cell-based; outline: as §2
[8] = Effect on 3-PG level in human Carney cells in serine free medium assessed as 13C-labeling of 3-PG at 0.1 to 10 uM preincubated for 1 hr followed by 13C6 labelled glucose addition and measured after 2 hrs by LC/MS analysis; assay type: ADME, cell-based; outline: as §2
[9] = Effect on pyruvate level in human Carney cells in serine free medium assessed as 13C-labeling of pyruvate at 0.1 to 10 uM preincubated for 1 hr followed by 13C6 labelled glucose addition and measured after 2 hrs by LC/MS analysis; assay type: ADME, cell-based; outline: as §2
[10] = Lipophilicity, log D of the compound at pH 7.4 by HPLC analysis; assay type: physicochemical; conditions: buffer
[11] = Apparent permeability across apical to basolateral side in MDCK cells overexpressing MDR1; assay type: ADME, cell-based, Canis lupus familiaris; conditions: dog
[12] = Efflux ratio of apparent permeability across basolateral to apical over apical to basolateral side in MDCK cells overexpressing MDR1; assay type: ADME, cell-based, Canis lupus familiaris; conditions: dog
[13] = biological target: L-lactate dehydrogenase A chain (Homo sapiens, UniProt P00338); assay: Inhibition of recombinant human LDHA expressed in Escherichia coli using lactate as substrate incubated for 30 mins followed by substrate addition
[14] = biological target: T3, D-3-phosphoglycerate dehydrogenase (Homo sapiens); assay: Inhibition of PHGDH-mediated serine synthesis in human Carney cells in serine free medium up to 40 uM preincubated for 1 hr followed by 13C6 labelled glucose addition and measured after 2 hrs by LC/MS analysis based 13C6-Glucose tracing assay; assay type: cell-based; outline: as §1
[15] = biological target: T3, D-3-phosphoglycerate dehydrogenase (Homo sapiens); assay: Mixed type inhibition of PHGDH (unknown origin) assessed as decrease in substrate Vmax 3-PG as substrate incubated for 20 mins in presence of , PSAT1, PSPH and varying NAD+ by diaphorase and resazurin dye based fluorescence assay
[16] = biological target: T3, D-3-phosphoglycerate dehydrogenase (Homo sapiens); assay: Mixed type inhibition of PHGDH (unknown origin) assessed as rightward shift in substrate Km using 3-PG as substrate incubated for 20 mins in presence of , PSAT1, PSPH and varying NAD+ by diaphorase and resazurin dye based fluorescence assay
[17] = Effect on 3-PG level in human Carney cells in serine free medium assessed as 13C-labeling of 3-PG at 1 to 40 uM preincubated for 1 hr followed by 13C6 labelled glucose addition and measured after 2 hrs by LC/MS analysis; assay type: ADME, cell-based; outline: as §2
[18] = biological target: T1, D-3-phosphoglycerate dehydrogenase; assay: Inhibition of PHGDH (unknown origin)
[19] = biological target: T1, D-3-phosphoglycerate dehydrogenase; assay: Inhibition of PHGDH (unknown origin) using 11 nM of PHGDH and 3-PG as substrate incubated for 20 mins in presence of NAD+, PSAT1, PSPH by diaphorase and resazurin dye based fluorescence assay
[20] = in vitro; conditions: PAMPA, pH 5
[21] = biological target: T3, D-3-phosphoglycerate dehydrogenase (Homo sapiens); assay: Inhibition of PHGDH-mediated serine synthesis in human Carney cells in serine free medium at uM preincubated for 1 hr followed by 13C6 labelled glucose addition and measured after 2 hrs by LC/MS analysis based 13C6-Glucose tracing assay relative control; assay type: cell-based; conditions: concentration not given here; outline: as §1
[22] = biological target: T3, D-3-phosphoglycerate dehydrogenase (Homo sapiens); assay: Inhibition of PHGDH-mediated serine synthesis in human Carney cells in serine free medium at 1 uM preincubated for 1 hr followed by 13C6 labelled glucose addition and measured after 2 hrs by LC/MS analysis based 13C6-Glucose tracing assay relative control; assay type: cell-based; outline: as §1
[23] = biological target: T3, D-3-phosphoglycerate dehydrogenase (Homo sapiens); assay: Inhibition of PHGDH-mediated serine synthesis in human Carney cells in serine free medium at 40 uM preincubated for 1 hr followed by 13C6 labelled glucose addition and measured after 2 hrs by LC/MS analysis based 13C6-Glucose tracing assay relative control; assay type: cell-based; outline: as §1
[24] = biological target: T3, D-3-phosphoglycerate dehydrogenase (Homo sapiens); assay: Inhibition of PHGDH-mediated serine synthesis in human Carney cells in serine free medium preincubated for 1 hr followed by 13C6 labelled glucose addition and measured after 2 hrs by LC/MS analysis based 13C6-Glucose tracing assay relative control; assay type: cell-based; outline: as §1
[25] = biological target: T3, D-3-phosphoglycerate dehydrogenase (Homo sapiens); assay: Inhibition of PHGDH-mediated serine synthesis in human Carney cells in serine free medium at 1 to 40 uM preincubated for […] followed by 13C6 labelled glucose addition and measured after 2 hrs by LC/MS analysis based 13C6-Glucose tracing assay relative control; assay type: cell-based
[26] = Effect on pyruvate level in human Carney cells in serine free medium assessed as 13C-labeling of pyruvate at 1 to 40 uM preincubated for 1 hr followed by 13C6 labelled glucose addition and measured after 2 hrs by LC/MS analysis; assay type: ADME, cell-based; outline: as §2

Sequence of Isocitrate dehydrogenase [NADP] cytoplasmic (O75874 whole entry): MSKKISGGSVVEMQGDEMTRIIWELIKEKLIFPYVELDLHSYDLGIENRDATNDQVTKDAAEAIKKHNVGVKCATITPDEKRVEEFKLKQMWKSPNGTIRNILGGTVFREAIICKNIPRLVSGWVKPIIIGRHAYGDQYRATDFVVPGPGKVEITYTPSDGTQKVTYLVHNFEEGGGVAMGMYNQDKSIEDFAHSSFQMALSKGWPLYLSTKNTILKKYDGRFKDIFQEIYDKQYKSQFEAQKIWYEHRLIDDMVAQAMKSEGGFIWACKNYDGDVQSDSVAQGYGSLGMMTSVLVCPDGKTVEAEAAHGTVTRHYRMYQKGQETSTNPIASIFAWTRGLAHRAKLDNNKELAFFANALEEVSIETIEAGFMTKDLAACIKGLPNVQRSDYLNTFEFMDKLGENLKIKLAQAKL

SMILES: CONC(=O)Cc1ccc(C2(NC(=O)c3cc4c(Cl)c(Cl)ccc4n3C)COC2)cc1
IC50 [1]: 287 nM

SMILES: Cn1c(C(=O)NC2(c3ccc(C(C(=O)O)c4cccnc4)cc3)COC2)cc2c(Cl)c(Cl)ccc21 (racemic)
IC50 [2]: > 10000 nM
IC50 [3]: > 10000 nM
inhibition [4]: 90%
Activity [5]: Active
Activity [6]: Non-Toxic
Activity [7]: Non-Toxic

SMILES: CCOC(=O)C(c1ccc(C2(NC(=O)c3cc4c(Cl)c(Cl)ccc4n3C)COC2)cc1)c1cccnc1 (stereo not given)
IC50 [1]: 1330 nM
inhibition [4]: 70%
Activity [8]: Non-Toxic
Activity [9]: Non-Toxic

SMILES: Cn1c(CNC2(c3ccc(C(=O)O)cc3)COC2)cc2c(Cl)c(Cl)ccc21
IC50 [1]: 209000 nM

SMILES: COc1cc2c(cc1Cl)cc(C(=O)N[C@H](C)c1ccc(C(=O)O)cc1)n2C
IC50 [1]: 235 nM
logD [10]: 1.67
Papp [11]: 1.4 ×10⁻⁶ cm/s
Ratio [12]: 1.3

IC50 [13]: > 10000 nM
IC50 [2]: > 10000 nM
IC50 [3]: > 10000 nM
inhibition [14]: inactive
inhibition [15]: Active
inhibition [16]: Active
SMILES: O=C1NC[C@@H](COc2cc3[nH]c(C(=O)N[C@H](CO)c4ccc(C(=O)O)cc4)cc3cc2Cl)O1
Activity [17]: Non-Toxic

SMILES: C#CSc1c(NC(=O)c2ccco2)sc(C(=O)OCC)c1C
IC50 [18]: 33000 nM

SMILES: Cn1c(C(=O)NC2(c3ccc(CC(=O)O)c(F)c3)COC2)cc2c(Cl)c(Cl)ccc21
IC50 [19]: 34 nM

SMILES: Cn1c(C(=O)NC2(c3ccc(CO)cc3)COC2)cc2c(Cl)c(Cl)ccc21
IC50 [1]: 1580 nM

SMILES: Cn1c(C(=O)NC2(c3ccc(CC(=O)NS(C)(=O)=O)cc3)COC2)cc2c(Cl)c(Cl)ccc21
IC50 [19]: 439 nM

SMILES: COc1cc2c(cc1Cl)cc(C(=O)NC(CO)c1ccc(C(=O)O)cc1)n2C (stereo not given)
IC50 [1]: 235 nM

SMILES: Cn1c(C(=O)NC2(c3ccc(C(=O)O)c(F)c3)COC2)cc2c(Cl)c(Cl)ccc21
IC50 [19]: 37 nM
Papp at 10 µM [20]: 15.2 ×10⁻⁶ cm/s

SMILES: CC(=O)OC(C)OC(=O)C(c1ccc(C2(NC(=O)c3cc4c(Cl)c(Cl)ccc4n3C)COC2)cc1)c1cccnc1 (stereo not given)
IC50 [1]: 1460 nM
inhibition [21]: 40%
inhibition [22]: < 100%
Activity [5]: Active
Activity [8]: Non-Toxic
Activity [9]: Non-Toxic

IC50 [1]: 990 nM
SMILES: Cn1c(C(=O)NC2(c3ccc([C@H](O)c4cccnc4)cc3)COC2)cc2c(Cl)c(Cl)ccc21

IC50 [1]: 370 nM
IC50 [13]: > 10000 nM
IC50 [2]: > 10000 nM
IC50 [3]: > 10000 nM
SMILES: Cn1c(C(=O)NC2(c3ccc([C@@H](O)c4cccnc4)cc3)COC2)cc2c(Cl)c(Cl)ccc21

SMILES: COc1cc2c(cc1Cl)cc(C(=O)NC(CN)c1ccc(C(=O)O)cc1)n2C (stereo not given)
IC50 [1]: 23400 nM

SMILES: Cn1c(C(=O)NC2(c3ccc(C(CC(=O)O)c4cccnc4)cc3)COC2)cc2c(Cl)c(Cl)ccc21 (stereo not given)
IC50 [19]: 25 nM

SMILES: Cn1c(C(=O)NC2(c3ccc(C(=O)O)nc3)COC2)cc2c(Cl)c(Cl)ccc21
IC50 [1]: 22000 nM

SMILES: Cn1c(C(=O)NC2(c3ccc(C(=O)O)cc3)COC2)cc2c(Cl)c(Cl)ccc21
inhibition [4]: 40%
inhibition [23]: 100%
inhibition [24]: Dose-dependent effect
inhibition [25]: Active
Activity [17]: Non-Toxic
Activity [26]: Non-Toxic

— ChEMBL document CHEMBL4346746, “Inhibition of 3-phosphoglycerate dehydrogenase (PHGDH) by indole amides abrogates de novo serine synthesis in cancer cells” (Bioorg Med Chem Lett, 2019)
